# Assay results of several laboratories.
# Each line is one published result; the experiments were not run side by side.
# CHRM5: Muscarinic acetylcholine receptor M5 (CHRM5, Homo sapiens, UniProt P08912)
# BCHE: Cholinesterase (BCHE, Homo sapiens, UniProt P06276)
# TPR: Trypanothione reductase (TPR, Trypanosoma cruzi, UniProt P28593)
Compound,target,read-out,action,method,pH,quantity,result
CC1=NCCc2c1[nH]c1cc(O)ccc21,"Tyrosine-protein phosphatase non-receptor type 12 (PTPN12, Homo sapiens, UniProt Q05209)",enzyme activity,inhibitor,fluorescence,,IC50,35 µM
CC(C)(O)[C@@H](Nc1nc(Cl)nc2c1ncn2[C@H]1[C@H](O)[C@H](O)[C@]2(CO)C[C@H]12)C1CC1,CHRM5,ligand displacement,,radioligand,,Ki,2730 nM
[O-]/[N+](=C\c1ccc2cccc(O)c2n1)Cc1ccccc1,BCHE,enzyme activity,inhibitor,,pH 7,Ki,4.3 nM
CC(C)C(Nc1nc(Cl)nc2c1ncn2[C@H]1[C@H](O)[C@H](O)[C@]2(CO)C[C@H]12)C(C)C,CHRM5,ligand displacement,,radioligand,,Ki,> 6300 nM
O=C(Nc1cccc(-c2ccn3c(CC4CC4)nnc3c2C(F)(F)F)c1)c1ccc(S(=O)(=O)F)cc1,"Metabotropic glutamate receptor 3 (GRM3, Homo sapiens, UniProt Q14832)",calcium signal,agonist,,,EC50,> 50.1 µM
C[C@H](NC(=O)Cc1ccccc1)C(=O)N[C@H](Cc1c[nH]c2ccccc12)C(=O)NCCc1ccccc1,"Bombesin receptor subtype-3 (Brs3, Mus musculus, UniProt O54798)",calcium signal,agonist,fluorescence,,EC50,0.0333 µM
O=c1c2ccccc2[se]n1-c1ccccc1,TPR,enzyme activity,inhibitor,absorbance,,IC50,1.36 µM
Nc1c2c(nc3ccccc13)CCCC2,"Ribosyldihydronicotinamide dehydrogenase [quinone] (NQO2, Homo sapiens, UniProt P16083)",enzyme activity,inhibitor,absorbance,,IC50,3 µM
Cc1cc(C)c2[nH]c(=O)c(CN(CCO)C(=S)Nc3ccc(O)cc3)cc2c1,"Beta-glucuronidase (uidA, Escherichia coli, UniProt P05804)",enzyme activity,inhibitor,,,EC50,4.5 µM
C=CCn1c2cc(OC(=O)CCCCN3CCN(Cc4cccc(C)c4)CC3)ccc2c2ccnc(C)c21,BCHE,enzyme activity,inhibitor,Ellman,,IC50,0.251 µM
CC(C)C[C@H](NC(=O)[C@H](Cc1ccccc1)NC(=O)c1cnccn1)B(O)O,"Plasma kallikrein (KLKB1, Homo sapiens, UniProt P03952)",enzyme activity,inhibitor,,,IC50,2 µM
c1ccc2c(c1)CCc1ccccc1C2OCCN1CCNCC1,TPR,enzyme activity,inhibitor,absorbance,,IC50,51.5 µM
C[C@H]1COC2=C1C(=O)C(=O)c1c2ccc2c1CCCC2(C)C,BCHE,enzyme activity,inhibitor,,,Ki,> 100000 nM
C/C=C1\NC(=O)[C@@H](NC(=O)[C@@H](NC(=O)C/C(=C/Cl)CC)C(C)C)[C@@H](C)OC(=O)[C@H](C(C)C)NC(=O)[C@H](Cc2ccc(O)cc2)N(C)C(=O)[C@H](Cc2ccccc2)N2C(=O)[C@H](CC[C@H]2O)NC1=O,"Proteinase K (PROK, Engyodontium album, UniProt P06873)",enzyme activity,inhibitor,fluorescence,,IC50,> 5 µM
[O]=[V]([OH])([OH])[OH],"Tyrosyl-DNA phosphodiesterase 2 (TDP2, Homo sapiens, UniProt O95551)",enzyme activity,inhibitor,absorbance,,IC50,40000 µM
